Holding throughout (type): in vivo
One data set has as its system peripheral nerves. The settings on record: FAM-labeled peptide, intravenous, living mice; for background binding to surrounding nonneural tissue: 2–4 h after injection. The procedure, abridged:
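Peptides were made as fluorescein-5(6)-carbonyl (FAM) conjugates on a C-terminal lysinamide. The control was a same-format peptide with the shared amino acids in random order. Each was given intravenously to living mice, and FAM fluorescence contrast between peripheral nerve and muscle was evaluated 2–4 h post-injection.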

A further data set has as its system sciatic nerve. Put plainly: Cy5-NP41 nerve labeling and localization in thy1-YFP transgenic mice. Conditions: for nerve-to-muscle contrast / nerve labeling: injected into thy1-YFP transgenic mice.
A short description of data set [1]: Behavior, activity, weight and morbidity after injection. The settings on record: mice, injections of 75–300 nmoles.
The nature of data set [2]: Biodistribution and urine metabolites after systemic administration. The settings on record: mice. Summed up:
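Mice received 150 nmoles FAM- or Cy5-labeled test peptide intravenously. Organs were harvested and fluorescence uptake was evaluated. Urine was analysed by MALDI mass spectrometry to identify the major fluorescently labeled species. The control was an all-D-amino-acid FAM-labeled peptide.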

Here are results for five molecules from PMC3364105 (Nature Biotechnology, 2011).

For NTQTLAKAPEHT [NP41], the nerve-to-muscle contrast result in the data set on peripheral nerves (evaluated 2–4 h after injection) is on record as “best nerve to nonnerve contrast”.
As for “acetyl-SHSNTQTLAKAPEHTGC-(Cy5)-amide [Cy5-NP41]”, the localization within nerve result in the data set with sciatic nerve (3–5 µm cryosections of nerves from thy1-YFP animals) was “localized to the epineurium of the nerves with some labeling of the perineurium and endoneurium, but did not colocalize with either myelin or axons”. Moreover, the “nerve-to-muscle contrast / nerve labeling” value in the data set on sciatic nerve was “precisely labeled nerves that expressed YFP”. In addition, the “change in behavior or activity” value in data set [1] is on record as “no change in behavior or activity”. For the same molecule, the biodistribution of fluorescence result in data set [2] (intravenous, 150 nmoles, harvested organs) was “majority of the fluorescence accumulated in the kidney and was excreted into the urine”. Besides, in data set [2] (urine, liquid chromatography–electrospray mass spectrometry / MALDI-MS), the “state of peptide recovered in urine” value is reported as “efficiently metabolized”. Further, the “major fluorescently labeled species in urine” value in data set [2] (urine, matrix-assisted laser desorption/ionization mass spectrometry) is “cysteinamide-Cy5”.
With TYTDWLNFWAWP [NP39], in the data set with peripheral nerves, the “background binding to surrounding nonneural tissue” value is given as “high-background binding to the surrounding nonneural tissue”.
Consider `CCN1/C(=C/C=C/C=C/C2=[N+](CCCCCC(=O)O)c3ccc(S(=O)(=O)O)cc3C2(C)C)C(C)(C)c2cc(S(=O)(=O)[O-])ccc21` [unconjugated Cy5, reference compound], for which, in the data set with sciatic nerve, the “nerve-to-muscle contrast / nerve labeling” value is “No nerve-to-muscle contrast was detected”.
With AHHNSWKAKHHS [NP38], in the data set with peripheral nerves, the “background binding to surrounding nonneural tissue” value is “high-background binding to the surrounding nonneural tissue”.
